Data set [1] relates to Rattus norvegicus. The experiment in a line: Hypoglycemic activity in 18 to 24 hrs-fasted rat assessed as reduction in blood glucose at 0.5 mg/kg, ip measured after 1 hr relative to saline-treated control. Format: functional, organism-based. On the set-up: dose 0.5 mg/kg. In a few lines:
(§1)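 Unanesthetized male Charles River rats (200–250 g), fasted 18–24 h, in groups of five or six. Single ip dose. Tail-vein blood drawn before dosing and 1 h after. Glucose measured by ferricyanide reduction micromethod on an autoanalyzer. Value is the percent fall in blood glucose at 1 h versus a saline-treated control group. Significance levels are p < 0.05, 0.01 and 0.001.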

The subject of data set [2] is Rattus norvegicus. The experiment in a line: Hypoglycemic activity in 18 to 24 hrs-fasted rat assessed as reduction in blood glucose at 1 mg/kg, ip measured after 1 hr relative to saline-treated control. The format is functional. On the set-up: scale not given: the % may be the effect or the level left. As to conditions: route intraperitoneal. In a few lines:
as §1

For data set [3], the system named is Rattus norvegicus. In words: Hypoglycemic activity in 18 to 24 hrs-fasted rat assessed as reduction in blood glucose at 15 mg/kg, ip measured after 1 hr relative to saline-treated control. The note with it: route intraperitoneal. Further details: scale not given: the % may be the effect or the level left. Format: functional. The gist of the method: as §1
In data set [4] the test system is Rattus norvegicus. The experiment in a line: Hypoglycemic activity in 18 to 24 hrs-fasted rat assessed as reduction in blood glucose at 5 mg/kg, ip measured after 1 hr relative to saline-treated control. Format: functional. Further details: scale not given: the % may be the effect or the level left. The note with it: route intraperitoneal. In a few lines: as §1

Data set [5] relates to Rattus norvegicus. In words: Hypoglycemic activity in 18 to 24 hrs-fasted rat assessed as reduction in blood glucose at 25 mg/kg, ip measured after 1 hr relative to saline-treated control. Format: functional. On the set-up: scale not given: the % may be the effect or the level left. The note with it: route intraperitoneal. The gist of the method: as §1
The species named for another data set is Homo sapiens. The experiment in a line: Toxicity in maturity-onset diabetic patient. The format is organism-based. The note with it: in vivo.
The subject of data set [6] is Rattus norvegicus. The experiment in a line: Hypoglycemic activity in 18 to 24 hrs-fasted rat assessed as reduction in blood glucose at 50 mg/kg, ip measured after 1 hr relative to saline-treated control. The format is functional. On the set-up: scale not given: the % may be the effect or the level left. The note with it: route intraperitoneal. The gist of the method: as §1

Data set [7] concerns Rattus norvegicus. In words: Hypoglycemic activity in 18 to 24 hrs-fasted rat assessed as reduction in blood glucose at 100 mg/kg, ip measured after 1 hr relative to saline-treated control. Format: functional. On the set-up: scale not given: the % may be the effect or the level left. As to conditions: route intraperitoneal. The gist of the method: as §1

Active and inactive are the calls of the source. The calls are words filed in the database; no cut-off is given here.

`COc1ncc(Cl)cc1C(=O)NCCC1CCN(S(=O)(=O)NC(=O)NC[C@@H]2C[C@@H]3C=C[C@@H]2C3)CC1.O` (relative stereo): in the data set with Rattus norvegicus [1], the outcome was inactive. For the same compound, the Activity in the data set on Rattus norvegicus [2] came to 20%.

In the case of `O.O=C(NC[C@@H]1C[C@@H]2C=C[C@@H]1C2)NS(=O)(=O)N1CCC(CCNC(=O)c2nc3ccccc3s2)CC1` (relative stereo), the Activity in the data set on Rattus norvegicus [3] is 34%; with Rattus norvegicus [4] it was 24%; with Rattus norvegicus [2], 14%.

`CCCNC(=O)NS(=O)(=O)N1CCC(CCNC(=O)c2cc(Cl)ccc2OC)CC1`: the Activity in the data set with Rattus norvegicus [5] came to 41%; in the data set with Rattus norvegicus [4] it was 11%; in the data set with Rattus norvegicus [2] it was 24%.

`O=C(NC[C@@H]1C[C@@H]2C=C[C@@H]1C2)NS(=O)(=O)N1CCC(CCNC(=O)c2cc(Cl)ccn2)CC1` (relative stereo): the Activity is reported as 46% with Rattus norvegicus [3], 32% in the data set with Rattus norvegicus [4] and 16% in the data set with Rattus norvegicus [2].

`COc1ncccc1C(=O)NCCC1CCN(S(=O)(=O)NC(=O)NC[C@@H]2C[C@@H]3C=C[C@@H]2C3)CC1` (relative stereo): the figures for the Activity in the data set with Rattus norvegicus [4], in the data set filed under Homo sapiens and in the data set with Rattus norvegicus [2] were 32%, “Non-toxic” and 25%, respectively.

Take `O.O=C(NC[C@@H]1C[C@@H]2C=C[C@@H]1C2)NS(=O)(=O)N1CCC(CCNC(=O)c2cc(Cl)cc3cccnc23)CC1` (relative stereo): the outcome in the data set with Rattus norvegicus [1] was inactive. Moreover, the Activity came out at 35% with Rattus norvegicus [4] and 16% in the data set with Rattus norvegicus [2].

With `CCCNC(=O)NS(=O)(=O)c1ccc(Cl)cc1` [CHLORPROPAMIDE], the Activity in the data set with Rattus norvegicus [3] is 18%; in the data set with Rattus norvegicus [4], 10%; in the data set with Rattus norvegicus [6], 46%.

On to `COc1ncccc1C(=O)NCCC1CCN(S(=O)(=O)NC(=O)NC2CCCCC2)CC1`, for which the Activity amounted to 35% in the data set on Rattus norvegicus [3], 33% in the data set on Rattus norvegicus [4] and 22% in the data set with Rattus norvegicus [2].

Consider `O=C(NC1CCCCC1)NS(=O)(=O)N1CCCCC1`, for which the Activity was found to be 19% in the data set on Rattus norvegicus [3] and 34% with Rattus norvegicus [7].

Regarding `O.O=C(NC1CCCCC1)NS(=O)(=O)N1CCC(CCNC(=O)c2cc(Cl)cc3cccnc23)CC1`, the result in the data set with Rattus norvegicus [1] was inactive. Besides, the figures for the Activity with Rattus norvegicus [4] and in the data set with Rattus norvegicus [2] were 52% and 17%, respectively.

The values above are taken from ChEMBL document CHEMBL3272242, “Sulfamylurea hypoglycemic agents. 6. High-potency derivatives” (J Med Chem, 1976).
